This note sets out measurements from ChEMBL document CHEMBL4732197, “Identification of novel potent HIV-1 inhibitors by exploiting the tolerant regions of the NNRTIs binding pocket” (Eur J Med Chem, 2021).

In brackets after ≈: the same amount, converted by molar mass.

Data set [1] concerns Human immunodeficiency virus 1. As to the kind of experiment: Antiviral activity against HIV-1 3B infected in human MT4 cells assessed as reduction in virus-induced cytopathic effect incubated for 5 days by MTT assay. The data set is classed as functional, organism-based. The settings on record: Human immunodeficiency virus 1, 3B, MT4, 120 h. Summed up: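 MT-4 cells resuspended at 6 × 10^5 cells/mL were infected with HIV-1 stock at 100–300 CCID50. Compounds were tested in serial 5-fold dilutions in triplicate wells. Viability was read by MTT after 5 days at 540 and 690 nm, using the median of three wells.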
For orientation: Damage to the host cells serves as the signal in cytopathic effect assays.

The nature of data set [2]: Cytotoxicity against human MT4 cells assessed as reduction in cell viability incubated for 5 days by MTT assay. The data set is classed as cell-based. The settings on record: time 5 day. Summed up: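 Mock-infected MT-4 cells at 6 × 10^5 cells/mL were given serial 5-fold compound dilutions in triplicate wells alongside the infected series. After 5 days viability was read by MTT at 540 and 690 nm, using the median of three wells.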
On the technique in general: Tetrazolium assays rely on reduction of a dye to a coloured formazan, in cell work by metabolically active cells.

The nature of data set [3]: Selectivity index, ratio of CC50 for human MT4 cells to EC50 for antiviral activity against HIV IIIB. The data set is classed as toxicity. The following applies: read-out: Ratio CC50/EC50. Summed up:
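SI is computed as CC50/EC50. […] Both used serial 5-fold dilutions in triplicate and were read by MTT after 5 days, taking the median absorbance of three wells.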

Data set [4] can be described thus: Inhibition of reverse transcriptase RES056 mutant in HIV-1 infected in human MT4 cells assessed as reduction in virus-induced cytopathic effect incubated for 5 days by MTT assay. The class given is cell-based. The settings on record: Human immunodeficiency virus 1, MT4, 120 h. The gist of the method: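 MT-4 cells were spun down, resuspended at 6 × 10^5 cells/mL and infected with 100–300 CCID50 of mutant HIV-1 (RES056 = K103N + Y181C). Serial 5-fold compound dilutions were tested in triplicate wells alongside mock-infected wells. After 5 days, viability was read by MTT at 540 and 690 nm using the median of three wells.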

For data set [5], the target named is Human immunodeficiency virus type 1 reverse transcriptase (Human immunodeficiency virus 1, UniProt Q72547). Kind of data set: Inhibition of HIV-1 reverse transcriptase assessed as inhibition of biotin-dUTP incorporation into wild type RT measured after 1 hr by ELISA.
Data set [6] in a line: Solubility in water at pH 7 at 0.1 to 10 mg.
Data set [7] can be described thus: physchem. The settings on record: water, pH 2.
The nature of data set [8]: physchem. The settings on record: water, pH 7.4.
The subject of data set [9] is reverse transcriptase Y181C mutant (HIV-1). As to the kind of experiment: Inhibition of reverse transcriptase Y181C mutant in HIV-1 infected in human MT4 cells assessed as reduction in virus-induced cytopathic effect incubated for 5 days by MTT assay. The settings on record: Human immunodeficiency virus 1, MT4, 120 h.

For the compound `Cc1cc(/C=C/C#N)cc(C)c1Oc1nc(Nc2ccc(CN3CCN(S(N)(=O)=O)CC3)cc2)nc2ccsc12`, the EC50 in [1] is 7 nM; in [4], 1.91 µM; in data set [9] it was 0.154 µM. Moreover, the cytotoxic concentration (CC50) at 120 h in [2] was 145 µM. In addition, the selectivity ratio in data set [3] came out at 19000. Also, the IC50 in [5] turned out to be 961 nM. The values for the solubility (in [6]; in the data set “physchem [7]”; in “physchem [8]”) were 49.7 µg/mL (≈ 86.3 µM), 73.1 µg/mL (≈ 127 µM) and 39.5 µg/mL (≈ 68.6 µM), respectively.
Turning to `Cc1cc(/C=C/C#N)cc(C)c1Oc1nc(Nc2ccc(N3CCN(S(C)(=O)=O)CC3)cc2)nc2ccsc12`, the 50% effective concentration (EC50) is 27 nM in data set [1], greater than 11.5 µM in data set [4] and 4.53 µM in [9]. In addition, the half-maximal cytotoxic concentration (CC50) at 120 h in [2] was determined as 11.5 µM. Further, the selectivity ratio in data set [3] amounted to 428. Also, the half-inhibitory concentration (IC50) in [5] worked out at 211 nM.
For `Cc1cc(/C=C/C#N)cc(C)c1Oc1nc(Nc2ccc(CN3CCN(S(N)(=O)=O)CC3)cc2)nc2sccc12`, the EC50 in data set [1] was determined as 8 nM; in [4], 1.38 µM; in data set [9], 0.045 µM. Besides, in [2], the cytotoxic concentration (CC50) at 120 h was greater than 218 µM. The selectivity ratio in [3] is greater than 26900. For the same compound, the IC50 in [5] was determined as 299 nM. The results for the solubility (in [6]; in the data set “physchem [7]”; in “physchem [8]”) were 49.3 µg/mL (≈ 85.6 µM), 64.9 µg/mL (≈ 113 µM) and 38.9 µg/mL (≈ 67.6 µM), respectively.
For `Cc1cc(/C=C/C#N)cc(C)c1Oc1nc(Nc2ccc(N3CCCC(N)C3)cc2)nc2sccc12` (stereo not given), the half-maximal effective concentration (EC50) in [1] was 461 nM. Also, in data set [2], the CC50 at 120 h turned out to be 4.61 µM. The selectivity ratio in data set [3] was 10. The IC50 in [5] came out at 956 nM.
Turning to `Cc1cc(/C=C/C#N)cc(C)c1Oc1nc(Nc2ccc(N3CCN(S(N)(=O)=O)CC3)cc2)nc2ccsc12`, the values for the EC50 in data set [1], in data set [4] and in data set [9] were 27 nM, greater than 223 µM and 2.25 µM, respectively. Besides, the CC50 at 120 h in [2] was greater than 223 µM. The selectivity ratio in data set [3] was greater than 8310. In [5], the IC50 amounted to 214 nM.
In the case of `Cc1cc(/C=C/C#N)cc(C)c1Oc1nc(Nc2ccc(N3CCCC(NS(C)(=O)=O)C3)cc2)nc2sccc12` (stereo not given), the 50% effective concentration (EC50) in data set [1] was found to be 1430 nM; in data set [4] it was 16.5 µM; in data set [9], 14 µM. Also, the cytotoxic concentration (CC50) at 120 h in data set [2] was 112 µM. Also, the selectivity ratio in data set [3] was found to be 78. Further, the IC50 in data set [5] turned out to be 1020 nM.
In the case of `Cc1cc(/C=C/C#N)cc(C)c1Oc1nc(Nc2ccc(N3CCN(S(C)(=O)=O)CC3)cc2)nc2sccc12`, the results for the EC50 in data set [1], in data set [4] and in [9] were 172 nM, 175 µM and 42.7 µM, respectively. The CC50 at 120 h in data set [2] is greater than 222 µM. For the same compound, in data set [3], the selectivity ratio was greater than 1300. For the same compound, the IC50 in data set [5] was determined as 239 nM.
Turning to `Cc1cc(/C=C/C#N)cc(C)c1Oc1nc(Nc2ccc(N3CCCC(NS(N)(=O)=O)C3)cc2)nc2ccsc12` (stereo not given), the figures for the half-maximal effective concentration (EC50) in data set [1], in [4] and in data set [9] were 59 nM, greater than 218 µM and 3.64 µM, respectively. The cytotoxic concentration (CC50) at 120 h in data set [2] is greater than 218 µM. Also, in data set [3], the selectivity ratio was greater than 3630. For the same compound, the IC50 in data set [5] worked out at 2410 nM.
With `Cc1cc(/C=C/C#N)cc(C)c1Oc1nc(Nc2ccc(CN3CCN(S(C)(=O)=O)CC3)cc2)nc2ccsc12`, the half-maximal effective concentration (EC50) is 391 nM in data set [1], greater than 20.7 µM in data set [4] and 5.64 µM in [9]. In data set [2], the CC50 at 120 h is 20.7 µM. Further, the selectivity ratio in [3] worked out at 53. For the same compound, in data set [5], the half-maximal inhibitory concentration (IC50) is 139 nM.
Regarding `Cc1cc(/C=C/C#N)cc(C)c1Oc1nc(Nc2ccc(CN3CCNCC3)cc2)nc2ccsc12`, the EC50 in data set [1] stood at 216 nM. Also, the half-maximal cytotoxic concentration (CC50) at 120 h in data set [2] worked out at 3.97 µM. The selectivity ratio in data set [3] is 18. For the same compound, the half-maximal inhibitory concentration (IC50) in data set [5] turned out to be 707 nM.
Taken in the same sequence, the figures for `Cc1cc(/C=C/C#N)cc(C)c1Oc1nc(Nc2ccc(CN3CCNCC3)cc2)nc2sccc12` were 42 nM, 4.03 µM, 94 and 151 nM.
Taken in the same sequence, the figures for `Cc1cc(/C=C/C#N)cc(C)c1Oc1nc(Nc2ccc(N3CCNCC3)cc2)nc2sccc12` were 584 nM, 4.74 µM, 8 and 849 nM.
As to `Cc1cc(/C=C/C#N)cc(C)c1Oc1nc(Nc2ccc(N3CCN(S(N)(=O)=O)CC3)cc2)nc2sccc12`, the EC50 in [1] came out at 28 nM; in [4] it was 196 µM; in [9] it was 1.36 µM. Also, the half-maximal cytotoxic concentration (CC50) at 120 h in data set [2] was greater than 223 µM. The selectivity ratio in [3] is greater than 7790. The IC50 in data set [5] amounted to 713 nM.
For the compound `Cc1cc(/C=C/C#N)cc(C)c1Oc1nc(Nc2ccc(CN3CCN(S(C)(=O)=O)CC3)cc2)nc2sccc12`, the EC50 was 36 nM in data set [1], 18.8 µM in [4] and 1.27 µM in data set [9]. Also, the 50% cytotoxic concentration (CC50) at 120 h in data set [2] is 131 µM. Moreover, in data set [3], the selectivity ratio amounted to 3560. Also, the IC50 in [5] worked out at 103 nM.
With `Cc1cc(/C=C/C#N)cc(C)c1Oc1nc(Nc2ccc(N3CCCC(NS(N)(=O)=O)C3)cc2)nc2sccc12` (stereo not given), the EC50 is 126 nM in data set [1], greater than 218 µM in [4] and 7.53 µM in [9]. Moreover, in data set [2], the CC50 at 120 h is greater than 218 µM. For the same compound, the selectivity ratio in data set [3] is greater than 1730. The IC50 in [5] was found to be 4790 nM.
Consider `Cc1cc(/C=C/C#N)cc(C)c1Oc1nc(Nc2ccc(N3CCNCC3)cc2)nc2ccsc12`, for which the EC50 in data set [1] is 387 nM. The CC50 at 120 h in [2] was 5.73 µM. Besides, in data set [3], the selectivity ratio worked out at 15. Moreover, in data set [5], the 50% inhibitory concentration (IC50) was determined as 945 nM.
Regarding `Cc1cc(/C=C/C#N)cc(C)c1Oc1nc(Nc2ccc(N3CCCC(NS(C)(=O)=O)C3)cc2)nc2ccsc12` (stereo not given), the results for the EC50 in [1], in data set [4] and in [9] were 450 nM, greater than 217 µM and 43.4 µM, respectively. Moreover, the half-maximal cytotoxic concentration (CC50) at 120 h in data set [2] was greater than 217 µM. Moreover, in [3], the selectivity ratio was greater than 434. Further, in data set [5], the half-maximal inhibitory concentration (IC50) turned out to be 775 nM.
As for `Cc1cc(/C=C/C#N)cc(C)c1Oc1nc(Nc2ccc(N3CCCC(N)C3)cc2)nc2ccsc12` (stereo not given), in [1], the EC50 was found to be 815 nM. Also, in [2], the CC50 at 120 h amounted to 3.82 µM. Besides, the selectivity ratio in data set [3] is 5. Besides, in [5], the IC50 is 1580 nM.
`O=C1Nc2ccc(Cl)cc2[C@@](C#CC2CC2)(C(F)(F)F)O1` [EFAVIRENZ]: the EC50 in [1] was 28 nM; in data set [4] it was 0.335 µM; in data set [9], 0.005 µM. Further, the CC50 at 120 h in data set [2] is greater than 6.33 µM.
In the case of `Cc1cc(C#N)cc(C)c1Oc1nc(Nc2ccc(C#N)cc2)nc(N)c1Br` [ETRAVIRINE], in [2], the CC50 at 120 h was greater than 4.59 µM. For the same compound, the EC50 is 0.06 µM in data set [4] and 0.015 µM in [9]. Besides, the solubility (in data set [6]; in the data set “physchem [8]”) was less than 1 µg/mL in each case.
With `Cc1ccnc2c1NC(=O)c1cccnc1N2C1CC1` [NEVIRAPINE], the 50% effective concentration (EC50) in data set [1] is 150 nM; in data set [4], greater than 15 µM; in data set [9], 5.05 µM. In addition, in [2], the CC50 at 120 h was greater than 15 µM.

One may read the EC50 as the concentration giving half of the maximal effect. One may read the CC50 as the concentration at which the toxic effect on the cells reaches its halfway point. One may read the IC50 as the concentration at which inhibition is half-maximal. One may read the solubility as how much of the substance goes into solution per volume. Read a low solubility as a poorly soluble substance.
